Hits are enriched below; roughly 1.2% of the tested compounds scored in any of these assays.
G6PDH CS: counter-screen for G6PDH assay hits: L. mesenteroides G6PDH inhibition. Purified L. mesenteroides G6PDH, diaphorase/resazurin coupled fluorescence, 45 min. inhibition, % at 5 µM. 0.12% of 200,000 active; in the data active = inhibition above about 50%
Diaphorase inh: inhibits diaphorase or chemically oxidizes, flagging diaphorase assay artifacts; 0.69% of 190,000 active; diaphorase resazurin-to-resorufin fluorescence, NADH, 16 min; bacterial (C. kluyveri) enzyme, not human; AID 1217; inhibition, % at 20 µM;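 active = primary screen inhibition at 20 µM above a set limit, cut at about 50% in these data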
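Assay system: diaphorase enzyme from Clostridium kluyveri; Input: enzyme working solution with 0.14 U/mL diaphorase; Timing: 16 min at room temperature; Technique: resorufin fluorescence, excitation 544 nm, emission 590 nm; Benchmarks: positive control minus NADH, DMSO neutral control.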
PfGluPho inh: PfG6PD (Plasmodium falciparum) enzyme inhibition; PfGluPho enzyme, NADPH resazurin-diaphorase fluorescence; inhibition, % at 20 µM; 0.78% of 350,000 active; AID 504690;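 active = inhibition reaching at least a set limit at 20 µM in the primary screen, cut at about 59% in these data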
HKDC1 inh: blocks human hexokinase HKDC1 activity; Q2TB90; inhibition, % at 20 µM; AID 493160; recombinant HKDC1, G6PDH/diaphorase resazurin coupled fluorescence; 0.16% of 340,000 active;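 active = inhibition above about 35% when tested at 20 µM, limit read from the data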
Target sequence (Q2TB90 whole entry, looked up): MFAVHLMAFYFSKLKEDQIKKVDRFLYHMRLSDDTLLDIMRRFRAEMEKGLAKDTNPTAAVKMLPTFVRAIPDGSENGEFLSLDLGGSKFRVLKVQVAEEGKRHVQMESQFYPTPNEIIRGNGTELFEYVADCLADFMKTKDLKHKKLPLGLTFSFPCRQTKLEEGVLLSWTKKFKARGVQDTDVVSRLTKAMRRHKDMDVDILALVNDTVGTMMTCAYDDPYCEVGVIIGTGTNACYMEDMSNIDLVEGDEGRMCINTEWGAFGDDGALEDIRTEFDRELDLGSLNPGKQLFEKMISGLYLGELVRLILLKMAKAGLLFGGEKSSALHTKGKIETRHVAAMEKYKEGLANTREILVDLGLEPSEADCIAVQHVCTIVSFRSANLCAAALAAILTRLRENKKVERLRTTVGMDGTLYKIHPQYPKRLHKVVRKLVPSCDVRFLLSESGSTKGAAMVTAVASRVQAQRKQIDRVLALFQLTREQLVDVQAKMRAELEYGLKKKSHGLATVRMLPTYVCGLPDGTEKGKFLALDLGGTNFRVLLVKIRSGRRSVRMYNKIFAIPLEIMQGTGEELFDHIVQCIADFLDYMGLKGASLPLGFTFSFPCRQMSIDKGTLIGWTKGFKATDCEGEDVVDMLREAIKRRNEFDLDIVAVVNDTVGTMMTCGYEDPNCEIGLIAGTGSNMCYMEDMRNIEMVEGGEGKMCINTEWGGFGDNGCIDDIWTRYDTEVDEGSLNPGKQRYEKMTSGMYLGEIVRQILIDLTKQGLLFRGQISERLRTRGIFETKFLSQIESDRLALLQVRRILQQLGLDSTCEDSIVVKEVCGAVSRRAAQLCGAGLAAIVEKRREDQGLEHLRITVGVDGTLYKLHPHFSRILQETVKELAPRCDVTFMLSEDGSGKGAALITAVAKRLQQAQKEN
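Assay system – recombinant HKDC1 (HK5) hexokinase enzyme, produced in-house · Input – HKDC1 at 5 µg/mL · Reagent – glucose plus 1 mM ATP as hexokinase substrates · Timing – 90 min reaction incubation at room temperature, dark · Measured by – G6PDH/diaphorase-coupled fluorescence, 1 mM NADP, 100 µM resazurin, 525/613 nm · Benchmarks – DMSO-enzyme wells negative, buffer-substituted wells positive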
Diaphorase act: activates diaphorase or chemically reduces, flagging diaphorase assay artifacts; Diaphorase/resazurin coupled assay, resorufin fluorescence, 16 min; hits give high values; 1 = vehicle wells, 0 = NADH-free wells; activation factor at 20 µM; 0.005% of 190,000 active;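 active = diaphorase activity raised at least twofold by the compound at 20 µM; inactive = activation factor below 2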
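test system = bacterial diaphorase enzyme (C. kluyveri) | quantity = enzyme 0.07 U/mL final | reagent = NADH substrate 0.114 mM plus resazurin dye 0.1 mM, final | incubation = 16 min enzyme reaction, ambient temperature | buffer or medium = HEPES pH 7.4 buffer with MgCl2 and Tween 20 | signal = fluorescence of resorufin, 544 nm excitation, 590 nm emission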
Numbers stand for hits; – = inactive; · = not tested or not shown.

SMILES	G6PDH CS	Diaphorase inh	PfGluPho inh	HKDC1 inh	Diaphorase act
COc1cc(CN2CCN(C(=O)CC(C)C)CC2)cc(OC)c1O	53	–	–	–	–
CCOC(=O)CCCNC(=O)CSc1nc2ccc(OCC)cc2[nH]1	–	54	–	–	–
CCOC(=O)c1c(NC(=O)c2ccco2)n(C2CCCCC2)c2nc3ccccc3nc12	–	69	–	–	–
CCN(C(=O)c1c(C)cc(=O)oc1C)c1ccc2c(c1)OCO2	–	–	–	–	–
CNC[C@H](O)c1ccc(O)c(O)c1	64	59	–	–	–
CC(C)NC(=O)Nc1ccc2c(c1)C(=O)N([C@H](C)CO)C[C@H](C)[C@@H](CN(C)Cc1ccc(C(F)(F)F)cc1)OCCCC[C@H](C)O2	·	·	–	·	·
Cn1c(CNc2ccccc2O)nc2ccccc21	60.7	–	–	–	–
CCOC(=O)CSc1nc2c(sc(=S)n2-c2ccccc2)c(=O)n1-c1ccc(OC)cc1OC	·	·	65	–	·
c1ccc2c3c([nH]c2c1)-c1[nH]ncc1CC3	–	63.9	–	–	–
N#C/C(=N\Nc1ccc(S(=O)(=O)N2CCc3ccccc32)cc1)C(N)=S	–	56	–	–	–
O=C(O)c1cc2nc(-c3ccccc3)cc(-c3ccccc3)n2n1	–	59	–	–	–
C[C@@H]1Cn2cnc(C(=O)N[C@@H](C)c3ccccc3)c2C(=O)N1	·	·	–	·	·
COc1ccc(NC(=S)NC(NC(=O)c2ccccc2Cl)C(Cl)(Cl)Cl)c([N+](=O)[O-])c1 (configuration not stated)	–	–	–	–	–
N#Cc1c(NC(=O)CSc2ncnc3sccc23)oc(-c2ccco2)c1-c1ccco1	–	59.8	–	–	–
O=C(N/N=C/c1ccc(-c2ccccc2[N+](=O)[O-])o1)[C@H]1C[C@@H]1c1ccccc1	–	52	–	–	–
O=C(COC(=O)CCSc1ccc(Cl)cc1)NCCc1ccccc1	–	55	–	–	–
O=C(/C=C/c1ccc2c(c1)OCO2)NCCS(=O)(=O)N1CCN(c2ccccc2)CC1	·	·	–	·	·
COc1cc(/C=N/NC(=O)c2cc3ccccc3cc2O)ccc1OCCN1CCCCC1	–	89.3	–	–	–
CCc1ccc(/C=C2\SC(=S)N(CCCC(=O)N(CCO)c3ccccc3)C2=O)cc1	·	·	–	·	·
C=CCSC1=N/C(=C\c2ccc3c(c2)OCO3)C(=O)S1	–	–	–	–	–
CCN(CC)C(=O)C1=C(C)N(CCC2=CCCCC2)C(=O)C(CC(=O)NCc2ccco2)C1 (configuration not stated)	·	·	–	·	·
Nc1ccc(N2CCCCC2)c2nonc12	54	–	–	–	–
O=C(/C=C/c1ccccc1)NC(=S)NNC(=O)c1ccco1	–	52.3	–	–	–
Cc1ccccc1CC(=O)N1CCC(CCC(=O)NC2CC2)CC1	·	·	–	·	·
CCCCNC(=O)CSc1nc2ccc(C)cc2[nH]1	–	–	–	–	–
SMILES	G6PDH CS	Diaphorase inh	PfGluPho inh	HKDC1 inh	Diaphorase act
CN1C2CCC1CC(OC(=O)C(CO)c1ccccc1)C2 (configuration not stated)	·	·	–	–	·
CN(C(=S)NC(=O)C12CC3CC(CC(C3)C1)C2)c1ccc(O)cc1	·	·	103	–	·
CCn1c2ccccc2c2nnc(SCc3cc(=O)n4ccsc4n3)nc21	–	77.2	·	·	–
COC(=O)c1cc(=O)nc2sc(-c3ccc(F)cc3)nn12	–	–	59.1	–	–
C[C@@H]1CN([C@@H](C)CO)S(=O)(=O)c2ccc(Br)cc2O[C@H]1CN(C)C(=O)c1ccncc1	·	·	–	·	·
O=C(CSCC(=O)NN=Cc1ccccc1)NN=Cc1ccccc1	·	·	–	–	·
O=[N+]([O-])c1ccc(N/N=C/c2ccc[nH]2)cc1	–	–	81	–	–
Cn1cc(/C=C2\SC(=O)NC2=S)c2ccccc21	–	54	–	–	–
O=[N+]([O-])c1cc2oc3c(c2c(C=NCc2ccncc2)c1O)CCCC3	–	56	–	–	–
CSc1nc2[nH]c(=O)n(O)c(=O)c2n1Cc1ccccc1	·	·	–	–	·
O=C(NCCc1ccccc1)C(=O)NC1CCCCC1	–	–	–	–	–
O=c1[nH]c(/C=C/c2ccccc2Cl)c([N+](=O)[O-])c(=O)[nH]1	·	·	–	–	·
O=C(COc1ccc(S(=O)(=O)N2CCOCC2)cc1)NCc1ccccn1	·	·	–	–	·
CCCCNc1nc(=S)n(-c2ccccc2)c(C)c1C(C)=O	–	71.4	–	–	–
N=C1/C(=C\c2ccc(SCc3ccco3)o2)C(=O)N=C2SC=NN12	–	54.1	–	–	–
CN(CC(=O)Nc1c(Cl)cccc1Cl)CC(=O)N1CCc2ccccc21	·	·	–	·	·
c1ccc(CN=C2NN=C(c3ccccc3)CS2)cc1	–	–	–	–	–
CC[C@]12C(=O)N(C)C[C@H]([C@@H]3C(=O)N(Cc4ccccc4)C(=O)[C@@H]31)N2C(=O)c1ccc(C(F)(F)F)cc1	·	·	–	–	·
CCn1c(=O)n(CC(=O)Nc2ccc(F)cc2)c(=O)c2ccccc21	–	–	–	–	–
COc1cc(OC)cc(-c2nc(-c3ccccc3OC)no2)c1	–	–	–	–	–
C=CCn1c(SCC)nc2sc3c(c2c1=O)CCc1ccccc1-3	–	–	–	–	–
Cc1ccc2cc(CCNC(=O)c3ccc(C)c([N+](=O)[O-])c3)c(=O)[nH]c2c1	–	59	–	–	–
COc1cc(/C=N/NC(=S)Nc2cccc(Cl)c2C)ccc1OCC(=O)N1CC(C)OC(C)C1 (configuration not stated)	–	54	–	–	–
O=C(CSc1n[nH]c(-c2ccccc2)n1)c1ccc(O)c(O)c1	–	71	–	–	–
Cc1cc(C)c(S(=O)(=O)Oc2ccccc2[N+](=O)[O-])c(C)c1	·	·	–	–	·
SMILES	G6PDH CS	Diaphorase inh	PfGluPho inh	HKDC1 inh	Diaphorase act
CCCc1cc(C(=O)N2CCN(c3ccc(C(F)(F)F)cn3)CC2)sc1C	·	·	–	–	·
COc1ccc2nc(Nc3sc4c(c3C(N)=O)CCCC4)sc2c1	–	–	67	–	–
CCOC(=O)c1cc2c(=O)n3ccccc3nc2n(Cc2ccco2)c1=NC(=O)c1ccccc1OC	–	80	–	–	–
COc1cc(/C=N/NC(=S)Nc2cccc(S(=O)(=O)N(C)C)c2)cc(OC)c1O	–	–	–	–	–
CC1CCCN(Cc2ccc(OCc3ccccc3)cc2)C1 (configuration not stated)	·	·	–	–	·
Cc1ccc(NC(=S)Nc2cccc3cnccc23)c(C)c1	–	59	–	–	–
O=C1C2C3C=CC(C3)C2C(=O)N1CNc1ccc(O)cc1 (configuration not stated)	–	64.2	·	·	–
Cc1c(Cl)sn(-c2ccc(Cl)cc2)c1=O	–	–	106	–	–
Cc1ccc(NC(=O)C(C)OC(=O)CCNS(=O)(=O)c2ccc(C)cc2)cc1 (configuration not stated)	–	–	–	–	–

Screening data deposited in PubChem by Sanford-Burnham Center for Chemical Genomics.
